Results from ChEMBL document CHEMBL4052611, “Opportunistic Sampling of Roadkill as an Entry Point to Accessing Natural Products Assembled by Bacteria Associated with Non-anthropoidal Mammalian Microbiomes” (J Nat Prod, 2017).

Assays:
Candida albicans [1] = assay: Antibiofilm activity against Candida albicans SC5314 after 48 hrs by XTT assay; assay type: functional; conditions: SC5314, 48 h
Summary of the method: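 SC5314 grown overnight in BHI at 37 °C, then washed in PBS and resuspended in RPMI-1640 buffered to pH 7.0 with 0.17 M MOPS. Cells at 2.5×10^3 cells mL^-1 were incubated 48 h at 37 °C with compounds (2 mM DMSO stocks; DMSO ≤2% v/v final). Wells were washed twice with PBS and refilled with fresh medium. Biofilm was read by XTT (0.1 mg mL^-1, 1 h, 37 °C) at A492. Triplicate, three separate occasions.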

Candida albicans [2] = assay: Induction of cell killing in Candida albicans SC5314 up to 100 uM after 48 hrs by XTT assay
Summary of the method: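 Growth assay based on CLSI M27-A3, modified. SC5314 was precultured overnight in BHI at 37 °C, washed in PBS (pH 7.4) and resuspended at 2.5×10^3 cells mL^-1 in RPMI-1640/MOPS (pH 7.0). Compounds came from 2 mM DMSO stocks (DMSO ≤2% v/v final). After 48 h at 37 °C, viability was read by XTT (0.1 mg mL^-1, 1 h) at A492. MIC = lowest concentration giving ≥85% loss of metabolic activity. Triplicate, three occasions.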

| SMILES | IC50 (Candida albicans [1]) [µM] | Activity (Candida albicans [2]) |
| --- | --- | --- |
| CCCCCCC[C@@H]1CC(=O)N[C@H](CC(C)C)C(=O)N[C@@H](CO)C(=O)N[C@@H]([C@@H](C)O)C(=O)N[C@H](Cc2ccc(O)cc2)C(=O)N[C@@H]([C@@H](C)CC)C(=O)O1 | 29.2 | Non-Toxic |
| CCCCCCC[C@@H]1CC(=O)N[C@H](CC(C)C)C(=O)N[C@@H](CO)C(=O)N[C@@H]([C@@H](C)O)C(=O)N[C@H](Cc2ccccc2)C(=O)N[C@@H]([C@@H](C)CC)C(=O)O1 | 7.7 | Non-Toxic |
| CCCCCCC[C@@H]1CC(=O)N[C@H](CC(C)C)C(=O)N[C@@H](CO)C(=O)N[C@@H]([C@@H](C)O)C(=O)N[C@H](Cc2ccccc2)C(=O)N[C@@H](C(C)C)C(=O)O1 | 59.8 | Non-Toxic |
| CCCCC[C@@H]1CC(=O)N[C@H](CC(C)C)C(=O)N[C@@H](CO)C(=O)N[C@@H]([C@@H](C)O)C(=O)N[C@H](Cc2ccccc2)C(=O)N[C@@H]([C@@H](C)CC)C(=O)O1 | 13.4 | Non-Toxic |
